Compound activity: PubChem, several laboratories
Myeloid diff MLP: compounds promoting myeloid differentiation. ER-HoxA9 myeloid progenitors, lysozyme-GFP differentiation, flow cytometry. calls only at 10 µM. 360,000 compounds, 1% hits. AID 624256;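 active = normalized GFP-positive differentiation at or above the plate's own cutoff, the solvent-only control mean plus 3 SD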;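 note: cells exposed to compound for four days before flow analysis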
HNF4A DNA FP: change in binding of human HNF4 alpha to DNA. P41235. HNF4a-FITC DNA binding, fluorescence polarization, 1 h. activity change, % at 10 µM. 360,000 compounds, 0.3% hits. AID 1224865; in the data active = activity change above about 30%, passing the limit was not always enough
Target sequence (P41235 whole entry, looked up): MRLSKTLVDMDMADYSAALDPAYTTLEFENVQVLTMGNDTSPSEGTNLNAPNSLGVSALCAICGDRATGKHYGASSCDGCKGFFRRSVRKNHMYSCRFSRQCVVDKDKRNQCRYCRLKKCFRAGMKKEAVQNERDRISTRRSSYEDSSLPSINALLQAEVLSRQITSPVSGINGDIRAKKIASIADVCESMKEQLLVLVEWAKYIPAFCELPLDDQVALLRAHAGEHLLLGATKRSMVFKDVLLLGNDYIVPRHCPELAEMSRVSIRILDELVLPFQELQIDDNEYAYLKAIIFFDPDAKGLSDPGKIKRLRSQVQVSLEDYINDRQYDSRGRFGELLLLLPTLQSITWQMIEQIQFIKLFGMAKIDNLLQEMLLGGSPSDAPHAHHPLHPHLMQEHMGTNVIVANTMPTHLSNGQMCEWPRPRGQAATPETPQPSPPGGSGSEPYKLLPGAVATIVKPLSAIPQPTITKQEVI
Rpn11 inh: inhibitors of human proteasome Rpn11 | O00487 | human 26S proteasome, Ub4-pepOG fluorescence polarization; 20S core pre-blocked with epoxomicin | inhibition, % at 20 µM | 360,000 compounds, 0.59% hits | AID 588493;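 active = inhibition at 20 µM, scaled to each plate's controls, above about 33%, limit read from the data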
CSN deneddyl inh: CSN deneddylation inhibition; inhibition, % at 12.5 µM; 360,000 compounds, 0.38% hits; Q92905; Purified CSN, SCF-Nedd8-OG deneddylation, fluorescence polarization;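 active = pattern-corrected inhibition above about 35%, with an unprinted fluorescence ratio check between 0.5 and 1.5, limit read from the data, passing the limit was not always enough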
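assay system = purified human Csn5 enzyme expressed in HEK293T cells | amount = 0.24 nM enzyme | buffer or medium = Tris/NaCl/DTT buffer, pH 7.5 | reagent = 10 nM SCFSkp2-Nedd8OG | compound = one concentration, 12.5 µM, 0.25% DMSO | times = 90 min reaction at room temperature | signal = FP | read-out basis = % inhibition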
TPT1 inh: C. albicans TPT1 enzyme inhibition. recombinant caTPT1, FP RNA substrate dephosphorylation. inhibition, % at 5 µM. 300,000 compounds, 0.81% hits;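 active = inhibition above the mean of all tested compounds plus 3 SD, set per screening campaign, cut at about 24% in these data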
Large screens that a line does not name were inactive. Shown are actives, neighbours in structure and some others; about 2.3% of the full set was active somewhere.

CN(C)C(=O)COC(=O)c1ccccc1NC(=O)c1ccco1	Myeloid diff MLP active
Cc1ccnn1CC(=O)N/N=C/c1ccc([N+](=O)[O-])s1	Myeloid diff MLP active
Cc1ccc(S(=O)(=O)/N=C(/Nc2cccc3ccccc23)c2ccc(F)cc2)cc1	none
O=C(Nc1ccc2c(c1)OCCO2)C1c2ccccc2OCC(=O)N1Cc1cccnc1 (stereo unspecified)	none (no result: Rpn11 inh, TPT1 inh)
N#Cc1cc2c(=O)n3ccccc3nc2n(-c2ccccc2Cl)c1=O	Myeloid diff MLP active
O=C(O)c1cccc(N=C2NC(=O)C(CO)(CO)S2)c1	none
O=[N+]([O-])c1cc([N+](=O)[O-])c(Oc2ccc(Cl)c3cccnc23)cc1NN1CCCCC1	Myeloid diff MLP active
C=CCc1cccc(/C=N/NC(=O)CCC(=O)Nc2ccc(F)cc2)c1O	Myeloid diff MLP active
C/C(=N\NC(=S)Nc1cc(S(=O)(=O)N2CCOCC2)ccc1Cl)c1ccc(N2CCOCC2)cc1	Myeloid diff MLP active
Cc1cccc(-n2cnc3c(c2=O)c2nc4ccccc4nc2n3Cc2ccco2)c1	none
Oc1ccccc1CC=NC1CCCCC1	Myeloid diff MLP active (no result: TPT1 inh)
O=C(NCc1cccnc1)c1cc(C2CCCN(S(=O)(=O)c3cccs3)C2)on1 (stereo unspecified)	none (no result: TPT1 inh)
COc1cnc(-c2ccccn2)nc1N(C)C	Myeloid diff MLP active
COc1ccc(CCn2ccc(O)c(Cc3ccc(Cl)cc3)c2=O)cc1OC	Myeloid diff MLP active
C=C1C(=O)[C@]23C[C@H]1CCC2[C@@]1(C)C(C[C@@H]3O)[C@](C)(C(=O)O)C[C@H](O)[C@@H]1O (stereo partly specified)	none (no result: TPT1 inh)
Cc1ccc(S(=O)(=O)N2[C@@H](CCO)OC[C@H]2C(C)C)cc1	none (no result: Rpn11 inh, TPT1 inh)
O=Cc1ccc(N2CCCC2)o1	none
COC(=O)[C@@]12C[C@@H](CC(=O)N3CCC(c4ccccc4)CC3)C(=O)N(Cc3ccco3)C1=CCC(C)(C)C2	CSN deneddyl inh 120.6 (no result: Rpn11 inh, TPT1 inh)
COc1ccc(-c2ccc3c(=O)cc(-c4ccsc4)oc3c2)cn1	HNF4A DNA FP 63, CSN deneddyl inh 104 (not shown: Rpn11 inh, TPT1 inh)
CCN(CC)c1ccc(/C=c2\sc3nc4ccccc4n3c2=O)c(O)c1	Myeloid diff MLP active (no result: TPT1 inh)
Cc1cc(Br)ccc1OCCN1CCCC1	none
O=C1c2nc3cc(-c4ccco4)[nH]n3c(=O)c2CN1C1CCCCC1	CSN deneddyl inh 45.6
CSc1cccc(N2CC(C(=O)N(Cc3nnc(-c4ccccc4Cl)o3)C3CC3)CC2=O)c1 (stereo unspecified)	Myeloid diff MLP active
CCn1nc(C)cc1C(=O)N1CCCC(C(=O)c2ccccc2SC)C1 (stereo unspecified)	Myeloid diff MLP active
COc1ccccc1-[n+]1c(C)cc(/C=C2\Sc3ccccc3N2C)cc1C	HNF4A DNA FP 54.6, TPT1 inh 123.4 (not shown: Myeloid diff MLP, Rpn11 inh)
CC[C@]1(C(=O)OC)[C@H]2C(=O)N(Cc3ccccc3)C(=O)[C@H]2[C@H]2CN=C(SC)N21	none (no result: TPT1 inh)
COC(=O)N/N=C/c1ccc([N+](=O)[O-])s1	Myeloid diff MLP active
O=[N+]([O-])c1ccc(Nc2cccc3c2[nH]c2c(-c4ccccc4)nccc23)c([N+](=O)[O-])c1	none (no result: TPT1 inh)
COC(=O)C1=C(C)N(CC2CC2)C(=NCc2cccc(C(F)(F)F)c2)N[C@H]1c1ccccc1	Myeloid diff MLP active (not shown: Rpn11 inh, TPT1 inh)
Cc1cc(C(=O)Nc2cccc(C(=O)O)c2)c(C)o1	none
O=S(=O)(c1ccc(N2CCCC2)cc1)C(F)(F)F	Myeloid diff MLP active
CC(OC(=O)c1nn(C)c(=O)c2ccccc12)C(=O)Nc1ccc(S(N)(=O)=O)cc1 (stereo unspecified)	Myeloid diff MLP active
Cc1cc(C)c(S(=O)(=O)N2CCCCC2CCNC(=O)C(=O)NC2CC2)c(C)c1 (stereo unspecified)	Myeloid diff MLP active
Cc1ccc(N/C=C/C(=O)c2cccs2)cc1C	none
Cn1c(SCC(=O)Nc2ccc(Cl)cc2)nnc1C1CC1	none
NC(COCc1ccccc1)c1csc(Nc2ccc(C(=O)NCCO)cc2)n1 (stereo unspecified)	none (no result: TPT1 inh)
Cn1c(=O)n(C)c2cc3[nH]cnc3cc21	none
O=C(CCSc1ccc(Cl)cc1)N1CCN(c2ccc(O)cc2)CC1	Myeloid diff MLP active
CCc1nc2ccc(C(=O)NCCN3CCOCC3)cn2c1N(C=O)Cc1ccc(OC)cc1	none (no result: TPT1 inh)
N#C/C(=C\c1ccc(-c2ccc(C(=O)O)cc2)o1)c1nc2ccccc2[nH]1	Myeloid diff MLP active (not shown: Rpn11 inh, TPT1 inh)
CC(=O)N1CCCc2cc(S(=O)(=O)N3CCCC(C(=O)Nc4cccc(C)c4)C3)ccc21 (stereo unspecified)	none
Cc1ccccc1Cn1cccc1/C=C1/C(=N)N2C=CSC2=NC1=O	CSN deneddyl inh 41 (not shown: Rpn11 inh)
Cc1nnc(-c2cccc(Br)c2)c2cn(-c3ccccc3)nc12	Myeloid diff MLP active (not shown: Rpn11 inh)
Cc1ccccc1NC(=O)COC(=O)c1ccc(S(=O)(=O)N2CCCCCC2)cc1	none (no result: TPT1 inh)
CC(C)(C)OC(=O)N1CCC(C(=O)N[C@@H](Cc2ccccc2)C(=O)O)(c2ccccc2)CC1	none
Cc1ccc(S(=O)(=O)Nc2ccc(=O)n(Cc3ccc(Cl)c(Cl)c3)c2)cc1	none
CNC[C@H](CC1CCCCC1)NC[C@H](CO)NCC1(c2ccccc2)CC1	none
O=C(Nc1cc(S(=O)(=O)Nc2ccccc2Cl)ccc1O)c1sc2cc(Cl)ccc2c1Cl	Myeloid diff MLP active
CCOC(=O)Cn1nc(-c2ccc(Cl)cc2)cc1N	CSN deneddyl inh 49
O=C(N/C=C/c1ccco1)NCc1ccccc1	none
COc1ccc(C(=O)Nc2nc(-c3ccc([N+](=O)[O-])cc3)c(-c3ccc(OC)cc3)s2)cc1	Rpn11 inh 60.8
NNC(=O)c1cccc(COc2ccccc2Br)c1	Myeloid diff MLP active
Cc1cnc(C)c(Nc2nc(C(N)Cc3ccc(Cl)cc3)cs2)n1 (stereo unspecified)	none (no result: TPT1 inh)
CC(C)(C)CC(C)(C)c1ccc(O)c(Cc2ccc(Cl)cc2Cl)c1	none (no result: TPT1 inh)
CCCc1c(Cc2cccc(F)c2)ncn1Cc1cccc(-c2ccccc2)c1	Myeloid diff MLP active (no result: Rpn11 inh, TPT1 inh)
CN(C(=O)c1ccc(F)cc1)c1ccc(OCC(=O)Nc2ccccc2C(=O)O)cc1	none (no result: TPT1 inh)
O=C(Nc1ccc(F)cc1)C(c1cc2ccccc2o1)N1CCN(C(=O)c2ccco2)CC1 (stereo unspecified)	none (no result: Rpn11 inh, TPT1 inh)
Cc1cc(S(=O)(=O)N2CCCCC2CCNC(=O)C(=O)NC2CC2)ccc1F (stereo unspecified)	none
CC1CC(C)CN(CCCNS(=O)(=O)c2ccc3c(c2)oc(=O)n3C)C1 (stereo unspecified)	Myeloid diff MLP active (no result: TPT1 inh)
Cc1ccnc(NS(=O)(=O)c2ccc(NC(=O)Cc3ccccc3)cc2)n1	none
O=C(Nc1ccccn1)C1CCCN1S(=O)(=O)c1ccc(Cl)cc1 (stereo unspecified)	none
O=c1c2c(-c3ccco3)csc2nc(SCc2cn3cccnc3n2)n1-c1ccccc1	CSN deneddyl inh 46
CC(C)c1ccc(-n2cccc2/C=C2/C(=N)N3C=CSC3=NC2=O)cc1	HNF4A DNA FP 51 (not shown: Rpn11 inh)
CCSc1nc2nccnc2c(=O)[nH]1	none (no result: TPT1 inh)
CCOC(=O)N1CCN(C(C(=O)NC2CCCC2)C(C)C)CC1 (stereo unspecified)	none (no result: Rpn11 inh, TPT1 inh)
